High-throughput results (PubChem BioAssay)
CRFR2-BP ag: CRF-BP/CRF-R2 complex agonism. activation, % at 13.2 µM. actives 0.46% (n = 350,000). AID 588473. HEK293 CRF-R2/CRF-BP, calcium dye fluorescence (FLIPR); percent of saturating CRF peptide response;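 active = activation of at least 50%, plus an integration ratio under a set limit after plate pattern correction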
Rpn11 inh: blocks the human proteasome subunit Rpn11; actives 0.59% (n = 360,000); O00487; calls only at 20 µM; human 26S proteasome, Ub4-pepOG fluorescence polarization; 20S core pre-blocked with epoxomicin;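 active = inhibition at 20 µM, scaled to each plate's controls, above about 33%, limit read from the data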
CSN inh: blocks human CSN-mediated cullin deneddylation; Purified CSN, SCF-Nedd8-OG deneddylation, fluorescence polarization; Q92905; actives 0.38% (n = 360,000); inhibition, % at 12.5 µM;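 active = pattern-corrected inhibition above about 35%, with an unprinted fluorescence ratio check between 0.5 and 1.5, limit read from the data, passing the limit was not always enough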
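Test system: Human Csn5 produced in HEK293T cells | Compound: 12.5 µM single point | Times: 90 min, room temperature | Signal: Fluorescence polarization readout | Read-out basis: % inhibition of substrate cleavage by Csn5 | Controls: no-enzyme wells high, enzyme-with-substrate wells low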
CRFR2-BP antag: blocks CRF-induced signaling of the CRF-BP/CRF-R2 complex; HEK293 CRF-R2/CRF-BP, CRF-induced calcium fluorescence; inhibition, % at 11.8 µM; actives 0.59% (n = 350,000);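 active = inhibition of the ligand-induced calcium signal above about 50% at the single tested concentration, limit read from the data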
TPT1 inhibitor: blocks Candida albicans tRNA 2'-phosphotransferase. recombinant caTPT1, FP RNA substrate dephosphorylation. inhibition, % at 5 µM. actives 0.81% (n = 300,000);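 active = inhibition above the mean of all tested compounds plus 3 SD, set per screening campaign, cut at about 24% in these data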
HNF4A DNA FP: change in binding of human HNF4 alpha to DNA; AID 1224865; actives 0.3% (n = 360,000); HNF4a-FITC DNA binding, fluorescence polarization, 1 h; P41235; activity change, % at 10 µM; in the data active = activity change above about 30%, passing the limit was not always enough
Target sequence (P41235 whole entry, looked up): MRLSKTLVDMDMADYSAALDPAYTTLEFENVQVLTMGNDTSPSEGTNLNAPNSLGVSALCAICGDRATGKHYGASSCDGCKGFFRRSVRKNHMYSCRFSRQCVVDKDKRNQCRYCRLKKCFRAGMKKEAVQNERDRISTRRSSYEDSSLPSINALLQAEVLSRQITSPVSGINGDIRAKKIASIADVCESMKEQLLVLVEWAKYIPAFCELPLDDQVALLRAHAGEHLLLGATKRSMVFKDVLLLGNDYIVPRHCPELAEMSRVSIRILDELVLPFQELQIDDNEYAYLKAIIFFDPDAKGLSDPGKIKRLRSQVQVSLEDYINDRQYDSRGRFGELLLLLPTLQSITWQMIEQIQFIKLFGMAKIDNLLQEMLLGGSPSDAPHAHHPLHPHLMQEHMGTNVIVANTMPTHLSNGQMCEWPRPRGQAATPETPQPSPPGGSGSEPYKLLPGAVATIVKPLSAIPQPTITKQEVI
TPT1 inh confirm: TPT1 (C. albicans) inhibition, confirmation; inhibition, % at 5 µM; actives 74% (n = 2,400); recombinant caTPT1, fluorescence polarization, RNase T1 coupled; AID 2149; shares compounds with TPT1 inhibitor;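 active = inhibition above the primary screen limit, the mean inhibition of all tested compounds plus 3 SD, cut at about 25% in these data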
RNase T1 inh: counter-screen for TPT1 inhibitors: inhibitors of Aspergillus oryzae RNase T1; shares compounds with TPT1 inhibitor; actives 83% (n = 2,400); RNase T1 cleavage, fluorescence polarization, 1536-well; inhibition, % at 5 µM;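 active = inhibition above the solvent-only control well mean plus 3 SD, limit set per screening run, cut at about 23% in these data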;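 note: inhibitors block cleavage so intact labeled substrate keeps polarization high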
Target sequence (P00651 whole entry, looked up): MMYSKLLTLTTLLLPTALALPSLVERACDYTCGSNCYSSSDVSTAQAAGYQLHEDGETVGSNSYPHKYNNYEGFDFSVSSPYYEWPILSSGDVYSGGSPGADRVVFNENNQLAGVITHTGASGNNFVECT
Of the large screens only hits and unclear results are named; the others gave an inactive call (follow-up assays come after a bar, where shown). A selection: hits, their analogues and other compounds. The true share with any hit is near 2.3%.

O=C(N/N=C/c1sc2ccccc2c1O)c1cccc2ccccc12	TPT1 inhibitor 136, HNF4A DNA FP 75 (not shown: Rpn11 inh) | TPT1 inh confirm 143 | RNase T1 inh 134
O=C(c1ccco1)N1CCN(C(=O)c2cccc3c2C(=O)N(C2CCCCC2)C3)CC1	TPT1 inhibitor 26.7 | TPT1 inh confirm inactive | RNase T1 inh 25.8
CC1=C(C#N)C(=O)N(C2CCS(=O)(=O)C2)C(=O)/C1=C\c1ccco1 (stereo unspecified)	TPT1 inhibitor 74 (no result: CRFR2-BP ag, Rpn11 inh, CSN inh, CRFR2-BP antag, HNF4A DNA FP) | TPT1 inh confirm 85 | RNase T1 inh inactive
Cc1[nH]nc(N2CCCCC2)c1[N+](=O)[O-]	none
Cc1ccccc1C(=O)N1CCN(c2ccc(NC(=O)c3cccnc3Cl)cc2)CC1	TPT1 inhibitor 94 | TPT1 inh confirm inactive | RNase T1 inh inactive
CCSc1nnc(NC(=O)CC(C)C)s1	none
CNC(=O)c1ccc(-c2ccc(Cl)c(Cl)c2)s1	none
Cc1ccc(O)c(C(=O)c2cc(C#N)c(=O)n(-c3nccs3)c2)c1	CRFR2-BP ag 165.9, TPT1 inhibitor 55.7 (not shown: Rpn11 inh) | TPT1 inh confirm 54.0 | RNase T1 inh 61.4
C=C(C)c1cccc(C(C)(C)NC(=O)NCC2CCCO2)c1 (stereo unspecified)	TPT1 inhibitor 24.6 | TPT1 inh confirm inactive | RNase T1 inh inactive
N#CC1=C(N)SC(N)=C(C#N)C1c1ccc([N+](=O)[O-])cc1	Rpn11 inh active, TPT1 inhibitor 40 | TPT1 inh confirm inactive | RNase T1 inh inactive
Cc1cc2nc(-c3cccc(Cl)c3)c(Cc3ccsc3)n2c(C)c1Br	none (no result: CRFR2-BP ag, Rpn11 inh, CRFR2-BP antag, TPT1 inhibitor)
CC(CC(=O)N1CCN(c2ccc(C(F)(F)F)cn2)CC1)n1ccnc1 (stereo unspecified)	none
CC(=O)N1c2ccc(S(=O)(=O)NCC3CCC(C(=O)NCc4ccc(C)cc4)CC3)cc2CC1C (stereo unspecified)	none
Cc1csc(Nc2ccccc2)n1	TPT1 inhibitor active | TPT1 inh confirm inactive | RNase T1 inh inactive
O=C(NC(=S)Nc1ccc(Cl)c(C(=O)O)c1)c1cccc(COc2ccccc2)c1	none
N#CC1=C(N)SC(N)=C(C#N)C1c1c(Cl)cccc1Cl	TPT1 inhibitor 47 (not shown: Rpn11 inh) | TPT1 inh confirm inactive | RNase T1 inh 28
Cc1c(N/N=C(\C#N)C(=O)c2ccccc2)c(=O)n(-c2ccccc2)n1C	none (no result: TPT1 inhibitor)
COCCCN1Cc2cccc(C(=O)O)c2C1=O	none
Cn1c(SCC(=O)NCC2CCCO2)nnc1-c1cccc(NC(=O)c2ccccc2F)c1 (stereo unspecified)	TPT1 inhibitor 31.3 | TPT1 inh confirm inactive | RNase T1 inh inactive
CCc1ccc(C2C(C#N)=C(N)SC(N)=C2C#N)cc1	CRFR2-BP ag 50, TPT1 inhibitor 106 (not shown: Rpn11 inh) | TPT1 inh confirm 73 | RNase T1 inh 86
c1ccc(-c2cnn3c(-c4ccccc4)c(-c4ccccc4)nc3n2)cc1	CRFR2-BP ag 220 (no result: TPT1 inhibitor)
Cc1cc2ncc(C(N)=O)cn2n1	TPT1 inhibitor 83.2 | TPT1 inh confirm inactive | RNase T1 inh inactive
CC(=O)c1c(C)[nH]c(-c2ccccc2)nc1=S	none
CCN(C(=O)CSc1ccc2c(c1)OCCO2)C1CCS(=O)(=O)C1 (stereo unspecified)	none
COc1ccc(-c2ccc3c(N)c(C(=O)c4cccc(OC)c4)sc3n2)cc1	TPT1 inhibitor 63 | TPT1 inh confirm 63 | RNase T1 inh 74
CCOc1ccccc1C1C(C#N)=C(N)Oc2n[nH]c(CC)c21 (stereo unspecified)	none
COc1ccc(N=C2NC(=O)/C(=C/C=C/c3ccccc3)S2)cc1	none
CCOc1cc(/C=C2\C(=N)N3N=C(S(=O)(=O)CC)SC3=NC2=O)ccc1OC(=O)c1ccco1	none
O=C1c2cccc3cc([N+](=O)[O-])cc(c23)C(=O)N1CCN1CCCC1	none (no result: TPT1 inhibitor)
Cc1cccc(N2CCN(C(=O)c3ccc4c(c3)NC(=O)C(CSCc3cccc(F)c3)N4)CC2C)c1 (stereo unspecified)	TPT1 inhibitor 97.5, HNF4A DNA FP 81.2 (not shown: Rpn11 inh) | TPT1 inh confirm 98.8 | RNase T1 inh 109.8
N#CC1=C(N)SC(N)=C(C#N)C1c1ccc(C(F)(F)F)cc1	none (no result: CRFR2-BP ag, Rpn11 inh, CSN inh, CRFR2-BP antag, HNF4A DNA FP)
Cc1cccc(N=Nc2c(C)c(C#N)c(O)[nH]c2=O)c1	none (not shown: Rpn11 inh)
COc1cccc(CC(=O)OC(C)C(=O)Nc2ccc(Cl)cn2)c1 (stereo unspecified)	none
COC(=O)c1cccc(CSc2nc(-c3ccccc3)c(C#N)c(=O)[nH]2)c1	TPT1 inhibitor 80.6 | TPT1 inh confirm inactive | RNase T1 inh inactive
CCSc1ncc(/C=N/Nc2ccccc2)n1C	none
COc1cc(/C=C/C(=O)c2c(O)cc(C)oc2=O)cc(OC)c1O	TPT1 inhibitor 36.9 | TPT1 inh confirm inactive | RNase T1 inh inactive
O=C(/C=C/c1ccc2ccccc2n1)c1cc(Cl)ccc1O	TPT1 inhibitor 44.2 (not shown: Rpn11 inh) | TPT1 inh confirm 46.4 | RNase T1 inh 58.7
Cc1cc(SCC(=O)NCC2CCCO2)nc2ccccc12 (stereo unspecified)	TPT1 inhibitor 29.9 (not shown: Rpn11 inh) | TPT1 inh confirm 55.2 | RNase T1 inh 67.4
CC1=NN(c2ccccc2)C(=O)/C1=C\c1cc(C)n(-c2ccccc2)c1C	none
COCCn1c(SCC(=O)c2c[nH]c3ccccc23)nnc1-c1ccncc1	none
O=C(NCCc1ccccc1)c1cnc2sccn2c1=O	TPT1 inhibitor 32.6 | TPT1 inh confirm inactive | RNase T1 inh inactive
COc1ccc2nc(Nc3nc(C)c(CCC(C)C)c(=O)[nH]3)nc(C)c2c1	TPT1 inhibitor 24.5 | TPT1 inh confirm inactive | RNase T1 inh inactive
O=C(COc1ccccc1)Nc1nc2cc3c(cc2s1)OCCO3	none
Nc1nc(SCc2nc3scc(-c4ccccc4)c3c(=O)[nH]2)n[nH]1	none
CCOC(=O)/C(=C\C=C1/Sc2ccccc2N1CC)C(C)=O	CRFR2-BP ag 313, TPT1 inhibitor 186 (not shown: Rpn11 inh) | TPT1 inh confirm 196 | RNase T1 inh 176
CCOc1ccc(C2C(C#N)=C(N)SC(N)=C2C#N)cc1OCC	TPT1 inhibitor 126 (not shown: Rpn11 inh) | TPT1 inh confirm 132 | RNase T1 inh 128
CSc1nsc(/C=C/Nc2ccc(C)cc2)c1C#N	TPT1 inhibitor 30.9 (not shown: Rpn11 inh) | TPT1 inh confirm 50.5 | RNase T1 inh 59.0
